Laboratory results published in ChEMBL document CHEMBL1149111, “Design and synthesis of a fluoroindolocarbazole series as selective topoisomerase I active agents. Discovery of water-soluble 3,9-difluoro-12,13-dihydro-13-[6-amino-beta-D-glucopyranosyl]-5H,13H-benzo[b]- thienyl[2,3-a]pyrrolo[3,4-c]carbazole- 5,7(6H)-dione (BMS-251873) with curative antitumor …” (J Med Chem, 2004).

Legend:
[1] = Ratio for cytotoxicity against camptothecin resistant P388/CPT45 cells to that of parental P388 cells; format: functional, Mus musculus
Summary of the method: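 Cytotoxicity after 3-day continuous exposure by tetrazolium dye conversion, read at 450 nm, in camptothecin-resistant P388/CPT45 cells and parental P388 cells; value is IC50 in P388/CPT45 divided by IC50 in P388.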

[2] = biological target: T1, DNA topoisomerase 1 (Homo sapiens) (UniProt P11387); test: Ratio of effective concentration for inducing single strand breaks in the DNA substrate by topoisomerase I compared to camptothecin
T1 sequence (whole entry): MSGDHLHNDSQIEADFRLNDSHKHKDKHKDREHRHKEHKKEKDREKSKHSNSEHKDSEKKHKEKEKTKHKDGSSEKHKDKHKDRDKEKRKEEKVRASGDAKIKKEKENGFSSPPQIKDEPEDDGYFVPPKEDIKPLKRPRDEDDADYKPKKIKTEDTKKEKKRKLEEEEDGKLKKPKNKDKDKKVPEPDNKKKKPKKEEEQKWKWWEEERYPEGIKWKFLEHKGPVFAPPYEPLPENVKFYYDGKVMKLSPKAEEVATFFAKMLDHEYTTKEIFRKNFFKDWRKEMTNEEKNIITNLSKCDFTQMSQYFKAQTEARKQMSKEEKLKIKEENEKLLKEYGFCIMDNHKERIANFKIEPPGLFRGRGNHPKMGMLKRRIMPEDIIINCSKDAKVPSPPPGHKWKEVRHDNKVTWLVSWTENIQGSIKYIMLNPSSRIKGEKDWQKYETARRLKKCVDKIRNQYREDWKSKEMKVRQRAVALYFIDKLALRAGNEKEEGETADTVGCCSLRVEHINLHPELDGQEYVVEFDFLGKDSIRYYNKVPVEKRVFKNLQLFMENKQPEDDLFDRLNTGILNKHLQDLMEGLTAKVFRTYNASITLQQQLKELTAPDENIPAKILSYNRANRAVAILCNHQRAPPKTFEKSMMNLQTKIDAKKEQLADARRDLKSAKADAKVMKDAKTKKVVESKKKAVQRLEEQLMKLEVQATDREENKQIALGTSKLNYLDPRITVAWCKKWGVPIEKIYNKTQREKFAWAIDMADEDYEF
Summary of the method: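 Topoisomerase I-mediated single-strand breaks in DNA substrate assayed by a modified Hsiang protocol; median effective concentration (EC50) for break induction divided by camptothecin EC50 measured in the same experiment.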

[3] = system: P388; test: In vitro cytotoxic concentration against P388 murine leukemia cells was determined; format: functional, cell-based; details: Mus musculus
Summary of the method: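 P388 murine leukemia cells exposed continuously to compound for 3 days; proliferation measured by soluble tetrazolium/formazan conversion (absorbance 450 nm). IC50 = concentration reducing absorbance to 50% of untreated control cells; reported as mean.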

[4] = Volume of distribution of compound in plasma was determined at 24 mg/Kg; format: ADME, organism-based; details: mouse, read-out: Vds
[5] = Half life of compound was determined in plasma of mice at 24 mg/Kg; format: ADME, organism-based; details: mouse
[6] = system: Mus musculus; test: Inhibitory concentration of compound was determined after intravenous administration in mice after 8 hours of exposure at 24 mg/Kg; format: ADME, organism-based
[7] = system: Mus musculus; test: Area under curve was determined for the compound at 24 mg/Kg; format: ADME, organism-based; details: in vivo
[8] = Plasma clearance at 24 mg/Kg; format: ADME, organism-based; details: mouse
[9] = Volume of distribution of compound in plasma was determined at 5 mg/Kg; format: ADME, organism-based; details: mouse, read-out: Vds
[10] = Half life of compound was determined in plasma of mice at 5 mg/Kg; format: ADME, organism-based; details: mouse
[11] = system: Mus musculus; test: Area under curve was determined for the compound at 5 mg/Kg; format: ADME, organism-based; details: in vivo
[12] = system: Mus musculus; test: Inhibitory concentration of compound was determined after intravenous administration in mice after 8 hours of exposure at 5 mg/Kg; format: ADME, organism-based
[13] = Plasma clearance at 5 mg/Kg; format: ADME, organism-based; details: mouse

Row | SMILES | Ratio [1] | Ratio [2] | IC50 [3] | other results
1 | O=C1NC(=O)c2c1c1c3ccccc3[nH]c1c1c2c2cc(F)ccc2n1C1OC(CO)C(O)C(O)C1O (stereo not given) | >9.5 | 6.6 | 1040 nM | –
2 | O=C1NC(=O)c2c1c1c3ccccc3oc1c1c2c2cc(F)ccc2n1C1OC(CO)C(O)C(O)C1O (stereo not given) | 13.6 | 1.5 | 529 nM | –
3 | O=C1NC(=O)c2c1c1c3ccccc3sc1c1c2c2cc(F)ccc2n1C1OC(CO)C(O)C(O)C1O (stereo not given) | >51.3 | 2.2 | 155 nM | –
4 | O=C1NC(=O)c2c1c1c3cc(F)ccc3oc1c1c2c2cc(F)ccc2n1C1OC(CO)C(O)C(O)C1O (stereo not given) | 63.7 | 0.27 | 114 nM | –
5 | Cn1c2cc(F)c(F)cc2c2c3c(c4c5cc(F)c(F)cc5n(C5OC(CO)C(O)C(O)C5O)c4c21)C(=O)NC3=O (stereo not given) | >1 | > 600 | > 8720 nM | –
6 | NN1C(=O)c2c(c3c4cc(F)ccc4n(C4OC(CO)C(O)C(O)C4O)c3c3[nH]c4ccc(F)cc4c23)C1=O (stereo not given) | 196.9 | 0.22 | 20 nM | –
7 | O=C1NC(=O)c2c1c1c3ccccc3[nH]c1c1c2c2ccc(F)cc2n1C1OC(CO)C(O)C(O)C1O (stereo not given) | 4.6 | 3.1 | 392 nM | –
8 | O=C1NC(=O)c2c1c1c3cccc(Cl)c3[nH]c1c1c2c2cccc(Cl)c2n1C1OC(CO)C(O)C(O)C1O (stereo not given) | 1.26 | > 500 | 540 nM | –
9 | O=C1NC(=O)c2c1c1c3ccc(F)cc3[nH]c1c1c2c2ccccc2n1C1OC(CO)C(O)C(O)C1O (stereo not given) | 11.4 | > 200 | 98 nM | –
10 | O=C1NC(=O)c2c1c1c3cc(F)ccc3[nH]c1c1c2c2cc(F)ccc2n1C1OC(CO)C(O)C(O)C1O (stereo not given) | 182.7 | 0.22 | – | Vd [4]: 0.1 L/kg; half-life [5]: 1.6 h; IC50 [6]: 860 nM; AUC [7]: 0.17 uM hr ml-1; clearance [8]: 3.6 mL/min/kg
11 | O=C1NC(=O)c2c1c1c3cc(F)ccc3[nH]c1c1c2c2ccccc2n1C1OC(CO)C(O)C(O)C1O (stereo not given) | 31.7 | 1.7 | 101 nM | –
12 | O=C1NC(=O)c2c1c1c3ccc(F)cc3[nH]c1c1c2c2ccc(F)cc2n1C1OC(CO)C(O)C(O)C1O (stereo not given) | 8.7 | 2 | 260 nM | –
13 | CN1C(=O)c2c(c3c4cc(F)ccc4n(C4OC(CO)C(O)C(O)C4O)c3c3sc4ccc(F)cc4c23)C1=O (stereo not given) | 14.1 | 0.48 | 236 nM | –
14 | CN1C(=O)c2c(c3c4cc(F)ccc4n(C4OC(CO)C(O)C(O)C4O)c3c3[nH]c4ccc(F)cc4c23)C1=O (stereo not given) | >10.8 | 1 | 862 nM | –
15 | O=C1NC(=O)c2c1c1c3cc(F)c(F)cc3[nH]c1c1c2c2cc(F)c(F)cc2n1C1OC(CO)C(O)C(O)C1O (stereo not given) | 67.1 | 0.69 | 7 nM | –
16 | O=C1c2c(c3c4cc(F)ccc4n(C4OC(CO)C(O)C(O)C4O)c3c3[nH]c4ccc(F)cc4c23)C(=O)N1O (stereo not given) | 19.6 | 0.08 | 35 nM | –
17 | O=C1NC(=O)c2c1c1c3cc(F)ccc3sc1c1c2c2cc(F)ccc2n1C1OC(CO)C(O)C(O)C1O (stereo not given) | 232.5 | 0.09 | 10 nM | Vd [9]: 1.27 L/kg; half-life [10]: 7.6 h; AUC [11]: 0.068 uM hr ml-1; IC50 [12]: 150 nM; clearance [13]: 9.33 mL/min/kg
